{"data": "Measurements of several laboratories", "target": "Casein kinase I isoform gamma-1 (CSNK1G1, Homo sapiens, UniProt Q9HCP0)"}
{"SMILES": "COc1cnc(Nc2cccc(S(N)(=O)=O)c2)nc1N1CCN(c2ccccc2)CC1", "effect on": "binding", "method": "competition with immobilised ligand", "tested at": "1 µM", "remaining binding": "100%"}
{"SMILES": "O=C(Nc1c[nH]nc1C(=O)NC1CCNCC1)c1cc(F)cc(F)c1", "effect on": "binding", "method": "competition with immobilised ligand", "tested at": "1 µM", "remaining binding": "89%"}
{"SMILES": "O=C(NS(=O)(=O)c1ccc(NCC2CCOCC2)c([N+](=O)[O-])c1)c1ccc(N2CCN(Cc3ccc(C(F)(F)F)cc3-c3ccc(Cl)cc3)CC2)cc1Oc1cnc2[nH]ccc2c1", "effect on": "cell-free assay", "method": "competition with immobilised ligand", "tested at": "1 µM", "remaining binding": "95%"}
{"SMILES": "O=C(NCCCN1CCOCC1)c1ccc(Nc2nccc(-c3cc4ccccc4s3)n2)cc1", "effect on": "binding", "method": "competition with immobilised ligand", "tested at": "1 µM", "remaining binding": "81%"}
{"SMILES": "CCCCN(CCCC)C(=O)CN1C[C@H](c2cc(OC)c3c(c2)OCO3)[C@@H](C(=O)O)[C@@H]1CC(C)(C)CCC", "effect on": "cell-free assay", "method": "competition with immobilised ligand", "tested at": "1 µM", "remaining binding": "100%"}
{"SMILES": "O=C(c1ccc(Nc2ncc(Cl)c(-c3ccc(Cl)s3)n2)cc1)N1CCC(N2CCCC2)CC1", "effect on": "binding", "method": "competition with immobilised ligand", "tested at": "1 µM", "remaining binding": "80%"}
{"SMILES": "Cc1cnn2ncc(-c3ccnc(N(C)C)n3)c2c1", "effect on": "binding", "tested at": "1 µM", "remaining binding": "73%"}
{"SMILES": "CCC(=O)N[C@H]1CC[C@@H](C(=O)N(C)c2ccc(-c3nc4ccccc4o3)cc2)C1", "effect on": "cell-free assay", "method": "competition with immobilised ligand", "tested at": "1 µM", "remaining binding": "90%"}
{"SMILES": "O=C(c1ccc(Nc2ncc(Cl)c(-c3cc4ccccc4s3)n2)cc1)N1CCC(N2CCCC2)CC1", "effect on": "binding", "method": "competition with immobilised ligand", "tested at": "1 µM", "remaining binding": "80%"}
{"SMILES": "N[C@@H]1CCN(c2nccc(-c3cnn4ncccc34)n2)C1", "effect on": "binding", "tested at": "1 µM", "remaining binding": "100%"}
{"SMILES": "CO[C@@H](C)c1c(Nc2ccc([C@H](N(C)C(=O)C3CCS(=O)(=O)CC3)C(F)(F)F)cc2)cnc2cc(Cl)nn12", "effect on": "cell-free assay", "method": "competition with immobilised ligand", "tested at": "1 µM", "remaining binding": "100%"}
{"SMILES": "C[C@H]1CCN(c2nccc(-c3cnn4ncccc34)n2)C1", "effect on": "binding", "tested at": "1 µM", "remaining binding": "85%"}
{"SMILES": "NS(=O)(=O)c1cc(NC(=O)Cc2ccccc2)ccc1Oc1cccc(Cl)c1", "effect on": "cell-free assay", "method": "competition with immobilised ligand", "tested at": "1 µM", "remaining binding": "89%"}
{"SMILES": "CC1CCCN1c1nccc(-c2cnn3ncccc23)n1 (stereo not drawn)", "effect on": "binding", "tested at": "1 µM", "remaining binding": "100%"}
{"SMILES": "COc1ncc2cc3ccccc3nc2c1C#N", "effect on": "cell-free assay", "method": "competition with immobilised ligand", "tested at": "5 µM", "remaining binding": "100%"}
{"SMILES": "CN(C)c1ncc(F)c(-c2cnn3ncccc23)n1", "effect on": "binding", "tested at": "1 µM", "remaining binding": "74%"}
{"SMILES": "Cn1nc(C(=O)NCc2ccc(C(=O)O)cc2)cc1-c1ccc2[nH]ccc2c1", "effect on": "cell-free assay", "method": "competition with immobilised ligand", "tested at": "0.1 µM", "remaining binding": "91%"}
{"SMILES": "Nc1ncc2c(n1)-c1c([nH]c3ccc(C#CC4CC4)cc13)CCCC2", "effect on": "binding", "method": "competition with immobilised ligand", "tested at": "1 µM", "remaining binding": "79%"}
